Data set [1] is described as follows: Selectivity index, ratio of CC50 for human HepG2 cells to IC50 for chloroquine/pyrimethamine/proguanil-resistant Plasmodium falciparum K1 infected in human erythrocytes. In kind it is functional.
Data set [2] is described as follows: Cytotoxicity against human HepG2 cells assessed as reduction in cell viability after 72 hrs by MTT assay. In kind it is toxicity, cell-based. The essentials:
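HepG2 hepatocarcinoma cells in RPMI with 10% FBS, L-glutamine, penicillin/streptomycin, 37 °C, 6% CO2. Seeded 5.10^3 cells/well, 24 h attachment, then compounds added from DMSO (final under 0.5% v/v) at various concentrations for 72 h, triplicates. Wells checked microscopically for precipitate. MTT 0.5 mg/mL 2 h, formazan dissolved in DMSO, A570 (ref 630 nm). Viability as % of untreated cells; CC50 from dose–response curve.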
A general note: Tetrazolium assays rely on reduction of a dye to a coloured formazan, in cell work by metabolically active cells.

For another data set, the system named is Plasmodium falciparum. In words: Antiplasmodial activity against chloroquine/pyrimethamine/proguanil-resistant Plasmodium falciparum K1 infected in human erythrocytes after 72 hrs by SYBR Green 1 dye based fluorescence spectrophotometric method. The data set is classed as functional, cell-based. Particulars: K1, 72 h.

The CC50 is the concentration that lowers cell viability or growth by half. The term IC50 denotes the concentration that inhibits the measured activity by half.

With `Clc1ccc(Nc2cc(C(Cl)(Cl)Cl)nc3ccccc23)c(Cl)c1`, in data set [1], the “Ratio CC50/IC50” value stood at 9. Besides, the CC50 at 72 h in data set [2] is 11.7 µM. The same molecule displayed an IC50 in the data set on Plasmodium falciparum of 1.3 µM.

Take `Clc1ccc(Sc2nc3ccccc3nc2C(Cl)(Cl)Cl)cc1`: the “Ratio CC50/IC50” value in data set [1] is given as 77.2. For the same molecule, the CC50 at 72 h in data set [2] turned out to be 38.6 µM. Moreover, the IC50 in the data set on Plasmodium falciparum stood at 0.5 µM.

Turning to `Clc1nc(C(Cl)(Cl)Cl)nc2ccccc12`, in data set [1], the “Ratio CC50/IC50” value was greater than 2.3. Further, the CC50 at 72 h in data set [2] is greater than 125 µM.

As for `FC(F)(F)c1cccc(Nc2cc(C(Cl)(Cl)Cl)nc3ccccc23)c1`, in data set [1], the “Ratio CC50/IC50” value is given as 5. For the same molecule, the CC50 at 72 h in data set [2] was 6.5 µM. This molecule also had an IC50 in the data set on Plasmodium falciparum of 1.3 µM.

Turning to `C[C@H]1c2cccc(O)c2C(=O)C2=C(O)[C@]3(O)C(=O)C(C(N)=O)=C(O)[C@@H](N(C)C)[C@@H]3[C@@H](O)[C@@H]21.O` [DOXYCYCLINE], in data set [1], the “Ratio CC50/IC50” value is recorded as 3.3.

As to `O=C1C(O)=C([C@H]2CC[C@H](c3ccc(Cl)cc3)CC2)C(=O)c2ccccc21` [ATOVAQUONE], in data set [1], the “Ratio CC50/IC50” value stood at 15600. The CC50 at 72 h in data set [2] was greater than 15.6 µM. This molecule had an IC50 with Plasmodium falciparum of 0.001 µM.
